{
  "source": "ChEMBL document CHEMBL1133516",
  "about": "“Biarylpropylsulfonamides as novel, potent potentiators of 2-amino-3- (5-methyl-3-hydroxyisoxazol-4-yl)- propanoic acid (AMPA) receptors” (J Med Chem, 2000)",
  "note": "pEC50: −log10 of the molar value.",
  "data": [
    {"biological_target": "Glutamate receptor 4 (Homo sapiens, UniProt P48058)", "sequence (P48058 whole entry)": "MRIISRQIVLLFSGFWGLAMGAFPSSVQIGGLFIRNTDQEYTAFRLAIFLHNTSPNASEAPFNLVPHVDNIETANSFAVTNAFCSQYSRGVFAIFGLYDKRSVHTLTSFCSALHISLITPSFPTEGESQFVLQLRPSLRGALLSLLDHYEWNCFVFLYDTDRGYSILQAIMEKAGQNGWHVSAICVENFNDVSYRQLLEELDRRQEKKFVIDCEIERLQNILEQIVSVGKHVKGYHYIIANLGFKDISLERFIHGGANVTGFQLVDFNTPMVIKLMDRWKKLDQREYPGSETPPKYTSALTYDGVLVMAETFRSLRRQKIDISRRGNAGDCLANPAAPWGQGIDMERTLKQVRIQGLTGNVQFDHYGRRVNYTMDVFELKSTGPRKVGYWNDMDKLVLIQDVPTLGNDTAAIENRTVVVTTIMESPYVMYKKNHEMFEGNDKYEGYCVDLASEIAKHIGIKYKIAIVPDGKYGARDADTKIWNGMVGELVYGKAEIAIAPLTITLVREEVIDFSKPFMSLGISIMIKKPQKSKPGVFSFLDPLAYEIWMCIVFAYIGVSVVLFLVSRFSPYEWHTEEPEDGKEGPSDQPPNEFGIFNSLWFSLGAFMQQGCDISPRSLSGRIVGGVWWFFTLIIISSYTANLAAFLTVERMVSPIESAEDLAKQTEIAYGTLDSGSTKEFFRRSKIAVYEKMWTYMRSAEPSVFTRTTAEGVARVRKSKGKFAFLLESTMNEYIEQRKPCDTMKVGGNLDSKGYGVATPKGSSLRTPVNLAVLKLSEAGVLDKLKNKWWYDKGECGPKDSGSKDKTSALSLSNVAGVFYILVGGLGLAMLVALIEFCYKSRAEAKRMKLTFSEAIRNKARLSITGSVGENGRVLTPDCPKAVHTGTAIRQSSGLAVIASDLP", "assay": "Tested for potentiation towards human iGluR4 receptor expressed in HEK293 cells", "assay_type": "functional, cell-based", "method_in_brief": "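Human GluR4 flip, stably homomerically expressed in HEK-293 cells. Cells loaded 60 min with 20 µM Fluo3-AM in HEPES buffer (138 mM NaCl, 5 mM CaCl2, 10 mM glucose, pH 7.1-7.3), then washed. Calcium-influx fluorescence read after 100 µM L-glutamate with compound at various concentrations. Responses expressed as % of 100 µM cyclothiazide; EC50 ± SEM calculated.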", "values": [
      {"compound": "CC(CNS(=O)(=O)N(C)C)c1ccc(-c2ccccc2F)cc1", "note": "(centres undefined)", "pEC50": 5.40},
      {"compound": "CC(C)S(=O)(=O)NCC(CCc1ccccc1)c1ccc(C(C)(C)C)cc1", "note": "(centres undefined)", "pEC50": "< 4.00"},
      {"compound": "CC(CNS(=O)(=O)C(C)C)c1ccc(-c2ccsc2)cc1", "note": "(centres undefined)", "pEC50": 6.18},
      {"compound": "CC(CNS(=O)(=O)C(C)C)c1ccc(-c2ccc(C#N)cc2)cc1", "note": "(centres undefined)", "pEC50": 6.54},
      {"compound": "CC(CNS(C)(=O)=O)c1ccc(-c2ccsc2)cc1", "note": "(centres undefined)", "pEC50": 5.35},
      {"compound": "CCC(CNS(=O)(=O)C(C)C)c1ccc(C(C)(C)C)cc1", "note": "(centres undefined)", "pEC50": 5.70},
      {"compound": "CC(CNS(=O)(=O)C(C)C)c1ccc(-c2ccc(N)cc2)cc1", "note": "(centres undefined)", "pEC50": 6.89},
      {"compound": "CC(CNS(=O)(=O)C(F)(F)F)c1ccc(-c2ccccc2F)cc1", "note": "(centres undefined)", "pEC50": 4.48},
      {"compound": "Cc1ccc(-c2ccc(C(C)CNS(=O)(=O)C(C)C)cc2)cc1", "note": "(centres undefined)", "pEC50": 6.57},
      {"compound": "NS(=O)(=O)c1cc2c(cc1Cl)NC(C1CC3C=CC1C3)NS2(=O)=O", "note": "(centres undefined) [CYCLOTHIAZIDE]", "pEC50": 5.42},
      {"compound": "CC(C)S(=O)(=O)NCC(Cc1ccccc1)c1ccc(C(C)(C)C)cc1", "note": "(centres undefined)", "pEC50": "< 4.00"},
      {"compound": "CC(CNS(=O)(=O)Cc1ccccc1)c1ccc(-c2ccccc2F)cc1", "note": "(centres undefined)", "pEC50": "< 4.00"},
      {"compound": "CC(CNS(=O)(=O)C(C)C)c1ccc(-c2ccc(C=O)cc2)cc1", "note": "(centres undefined)", "pEC50": 6.60},
      {"compound": "CC(CNS(=O)(=O)C(C)C)c1ccc(-c2ccc(C(=O)O)cc2)cc1", "note": "(centres undefined)", "pEC50": 5.85},
      {"compound": "CC(C)S(=O)(=O)NCCc1ccc(C(C)(C)C)cc1", "pEC50": 4.89},
      {"compound": "CCCS(=O)(=O)NCC(C)c1ccc(-c2ccccc2F)cc1", "note": "(centres undefined)", "pEC50": 4.62},
      {"compound": "CC(CNS(=O)(=O)C(C)C)c1ccc(C(C)(C)C)cc1", "note": "(centres undefined)", "pEC50": 5.92},
      {"compound": "CCCC(CNS(=O)(=O)C(C)C)c1ccc(C(C)(C)C)cc1", "note": "(centres undefined)", "pEC50": 4.55},
      {"compound": "CC(CNS(=O)(=O)C(C)C)c1ccc(-c2ccc(C(F)(F)F)cc2)cc1", "note": "(centres undefined)", "pEC50": "< 5.52"},
      {"compound": "CCS(=O)(=O)NCC(C)c1ccc(-c2ccccc2F)cc1", "note": "(centres undefined)", "pEC50": 5.27},
      {"compound": "CC(CNS(=O)(=O)c1ccccc1)c1ccc(-c2ccccc2F)cc1", "note": "(centres undefined)", "pEC50": 4.20},
      {"compound": "CCCCS(=O)(=O)NCC(C)c1ccc(-c2ccccc2F)cc1", "note": "(centres undefined)", "pEC50": "< 4.00"},
      {"compound": "CC(CNS(=O)(=O)C(C)C)c1ccc(-c2ccc(Cl)cc2)cc1", "note": "(centres undefined)", "pEC50": "< 5.52"},
      {"compound": "CC(CNS(=O)(=O)C(C)C)c1ccc(-c2ccccc2F)cc1", "note": "(centres undefined)", "pEC50": 5.36},
      {"compound": "CC(C)S(=O)(=O)NCCc1ccc(-c2ccccc2F)cc1", "pEC50": 5.14},
      {"compound": "CC(CN)c1ccc(-c2ccccc2F)cc1", "note": "(centres undefined)", "pEC50": "< 4.00"},
      {"compound": "CC(CNS(C)(=O)=O)c1ccc(-c2ccccc2F)cc1", "note": "(centres undefined)", "pEC50": 4.71},
      {"compound": "O=C(c1ccc2nccnc2c1)N1CCCCC1", "note": "[CX516]", "pEC50": "< 3.00"},
      {"compound": "CC(CNS(=O)(=O)C(C)C)c1ccc(-c2ccccc2)cc1", "note": "(centres undefined)", "pEC50": 6.00}
    ]}
  ]
}
